From ChEMBL document CHEMBL1124794, “Synthesis, chemistry, and antineoplastic activity of alpha-halopyridinium salts: potential pyridone prodrugs of acylated vinylogous carbinolamine tumor inhibitors” (J Med Chem, 1990) come the findings set out here.

Series [1] in a line: Effect of pH on carbamate hydrolysis in 0.05 M buffer concentration at the pH 4.0, 25 degree C. The class given is ADME. The gist of the method: (§1)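 Bis-carbamate in acetonitrile–water (1:1; buffer added to a 0.5 mg/mL acetonitrile solution), 0.05 M buffer, ionic strength 0.136 (KCl), 25 ± 0.1 °C. Buffers: phosphate pH 2.0; citrate pH 3.0–3.5; succinate pH 4.0; acetate pH 5.0; phosphate pH 6.0–8.0; borate pH 9.0; carbonate pH 10.0. HPLC bis-carbamate peak-area loss, ln(area0/areat) vs time slope = kobs. Duplicates averaged.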

The nature of series [2]: Effect of pH on carbamate hydrolysis in 0.05 M buffer concentration at the pH 6.0, 25 degree C. The class given is ADME. A digest of the protocol: as §1
Series [3] deals with L1210. Nature of the series: In vivo activity against murine L1210 tumor system at the dose of 36 mg/kg, activity expressed as TDS; 6/6. The class given is functional, Mus musculus. The gist of the method: (§2)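 L1210 lymphocytic leukemia: ascitic fluid with ca. 10^6 cells injected ip into CD2F1 mice. Dosing started 24 h after inoculation and was repeated daily for five doses in total, from solutions or suspensions made fresh each day. Toxicity day survivors were scored on day 5. Body weight difference is day 5 minus day 1. %T/C is based on median survival time versus controls.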

The nature of series [4]: Half life at the pH 3.0. The class given is ADME. Conditions: buffer. A digest of the protocol:
as §1

Series [5] is described as follows: Effect of phosphate buffer on carbamate hydrolysis in acetonitrile-water at the concentration of 0.025 M on pH 3.0, 25 degree C. It is filed as ADME. Particulars: in the assay text read “citrate buffer” for “phosphate buffer”. The gist of the method:
(§3)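 Bis-carbamate in acetonitrile–water (1:1), 25 ± 0.1 °C. Citrate buffer at pH 3.0 or phosphate buffer at pH 7.4, at 0.01, 0.025 or 0.05 M, ionic strength 0.136 (KCl). Kinetics followed by HPLC as the decrease in bis-carbamate peak area. The regression slope of ln(area0/areat) vs time gave pseudo-first-order kobs. Duplicates averaged.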

Series [6] is described as follows: In vivo activity against murine M5076 tumor system at the dose of 60 mg/kg, activity expressed as %T/C. The class given is functional, Mus musculus.
Series [7] can be described thus: In vivo activity against murine M5076 tumor system at the dose of 166.7 mg/kg, activity expressed as body weight difference; T-C. The class given is functional, Mus musculus. The gist of the method: (§4)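 M5076: ascitic fluid with ca. 10^6 cells inoculated ip into CD2F1 mice. Dosing started 24 h after inoculation and was then given every 4 days for four doses in total, from solutions or suspensions made fresh each day. Toxicity day survivors were scored on day 5. Body weight difference is day 14 minus day 1. %T/C is based on median survival time versus controls.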

A short description of series [8]: Half life at the buffer concentration of 0.025 M. The class given is ADME. The gist of the method:
as §3

The test system of series [9] is L1210. Nature of the series: In vivo activity against murine L1210 tumor system at the dose of 100 mg/kg, activity expressed as TDS; 6/6. It is filed as functional, Mus musculus. The gist of the method: as §2
The test system of another series is P388. Nature of the series: In vivo activity against P388 Lymphocytic Leukemia in CD2F1 mice at the dose of 100 mg/kg, activity expressed as % T/C. It is filed as functional, Mus musculus. The gist of the method:
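CD2F1 mice were inoculated with ascitic fluid holding ca. 10^6 P388 cells. Drug was given daily from 24 h after inoculation, from solutions or suspensions made fresh each day, some as a saline suspension. TDS is survivors/initial animals on day 5. BWD is body weight on day 5 minus day 1. %T/C compares median survival of treated and control mice.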

Series [10] in a line: Effect of pH on carbamate hydrolysis in 0.05 M buffer concentration at the pH 5.0, 25 degree C. The class given is ADME. The gist of the method: as §1
Series [11] can be described thus: Half life at the pH 5.0. Conditions: buffer. It is filed as ADME. A digest of the protocol:
as §1

Series [12] in a line: Effect of phosphate buffer on carbamate hydrolysis in acetonitrile-water at the concentration of 0.01 M on pH 3.0, 25 degree C. The class given is ADME. Conditions: in the assay text read “citrate buffer” for “phosphate buffer”. A digest of the protocol:
as §3

Series [13] in a line: In vivo activity against murine M5076 tumor system at the dose of 21.6 mg/kg, activity expressed as KE. It is filed as functional, Mus musculus. A digest of the protocol:
as §4

Series [14] can be described thus: Half life at the pH 10.0. The class given is ADME. Conditions: buffer. A digest of the protocol:
as §1

Series [15] in a line: In vivo activity against murine M5076 tumor system at the dose of 60 mg/kg, activity expressed as TDS; 10/10. The class given is functional, Mus musculus.
Series [16] can be described thus: Effect of pH on carbamate hydrolysis in 0.05 M buffer concentration at the pH 10.0, 25 degree C. The class given is ADME. A digest of the protocol: as §1
The subject of series [17] is L1210. Nature of the series: In vivo activity against murine L1210 tumor system at the dose of 166.7 mg/kg, activity expressed as body weight difference; T-C. The class given is functional, Mus musculus. The gist of the method:
as §2

Series [18] can be described thus: Half life at the pH 9.0. The class given is ADME. Particulars: buffer. A digest of the protocol: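 Bis-carbamate hydrolysis in acetonitrile–water (1:1) with 0.05 M borate buffer (boric acid–NaOH), pH 9.0, ionic strength 0.136 adjusted with KCl, 25 °C, thermostated. Loss of the bis-carbamate peak area was tracked by HPLC. k_obs is the slope of ln(area0/areat) vs time. Values are averages of two determinations.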

Series [19] can be described thus: Effect of pH on carbamate hydrolysis in 0.05 M buffer concentration at the pH 2.0, 25 degree C. It is filed as ADME. The gist of the method:
as §1

In series [20] the test system is L1210. Nature of the series: In vivo activity against murine L1210 tumor system at the dose of 166.7 mg/kg, activity expressed as TDS; 5/6. The class given is functional, Mus musculus. A digest of the protocol:
as §2

Series [21] can be described thus: In vivo activity against murine M5076 tumor system at the dose of 100 mg/kg, activity expressed as %T/C; 10/10. It is filed as functional, Mus musculus. A digest of the protocol:
as §4

The test system of series [22] is L1210. Nature of the series: In vivo activity against murine L1210 tumor system at the dose of 25 mg/kg, activity expressed as body weight difference. The class given is functional, Mus musculus. A digest of the protocol: as §2
A short description of series [23]: Half life at the ionic strength 0.10 M NaCl. The class given is ADME. The gist of the method: (§5)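 Pyridinium salt in 0.02 M phosphate buffer, pH 7.4, 25 °C, with NaCl varied 0.10–1.0 M. Loss of the pyridinium chromophore's UV absorbance maximum (conversion to pyridone) followed over time. Pseudo-first-order kobs and half-life derived from that decay.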
Series [24] is described as follows: Half life at the buffer concentration of 0.02 M. It is filed as ADME. A digest of the protocol:
(§6)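 α-Fluoropyridinium hydrolysis to pyridone in phosphate buffer at 0.02, 0.05 or 0.10 M, pH 6.5 or 8.0, ionic strength […] °C. Pyridinium UV absorbance maximum followed with time to give pseudo-first-order kobs and half-life.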

The nature of series [25]: Half life at the pH 7.0. Particulars: buffer. The class given is ADME. A digest of the protocol:
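Pyridinium-to-pyridone hydrolysis in 0.05 M phosphate buffer, ionic strength 0.25 M, 25 °C. pH set by meter. Loss of the pyridinium UV absorption maximum was followed over time to give pseudo-first-order k_obs and half-life.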

A short description of series [26]: Effect of Ionic strength (1.0M NaCl)on the hydrolysis of pyridinium Moity in 0.02 M buffer concentration, pH 7.4,25 degree C. The class given is ADME. The gist of the method: as §5
Series [27] is described as follows: Effect of phosphate buffer concentration on the hydrolysis of alpha Fluoropyridinium Moity at the concentration of 0.02M, pH 6.5, 25 degree C. The class given is ADME. The gist of the method:
as §6

Series [28] can be described thus: Half life at the concentration of 0.02 M. It is filed as ADME.
The nature of series [29]: In vivo activity against murine M5076 tumor system at the dose of 25 mg/kg, activity expressed as body weight difference. The class given is functional, Mus musculus. The gist of the method:
as §4

Series [30] in a line: Effect of Ionic strength (0.10 M NaCl)on the hydrolysis of pyridinium Moity in 0.02 M buffer concentration, pH 7.4,25 degree C. It is filed as ADME. A digest of the protocol:
as §5

A short description of series [31]: Half life at the ionic strength 0.50 M NaCl. The class given is ADME. The gist of the method: as §5
Series [32] is described as follows: Effect of phosphate buffer on the hydrolysis of alpha Fluoropyridinium Moity at the concentration of 0.05M, pH 6.5, 25 degree C. It is filed as ADME. A digest of the protocol: as §6

By half-life is commonly meant how long it takes for the measured level to halve. A lower half-life goes with fast loss. As usually defined, the T/C is the result in the treated group divided by that in the control group, in per cent. Regarding `CC(C)NC(=O)OCc1c(COC(=O)NC(C)C)c(-c2ccn(C)c(=O)c2)n2c1CCC2`, the K obs in series [1] came to 0.0149 min⁻¹; in [2], 0.0135 min⁻¹; in series [5] it was 0.0342 min⁻¹; in [10] it was 0.0139 min⁻¹; in [12] it was 0.0349 min⁻¹; in series [16], 0.0133 min⁻¹. The compound also registered a K obs in [19] of 0.33 min⁻¹. Further, the TDS in the series with L1210 [3] came to 6; with L1210 [9], 6; in [15], 10; in the series with L1210 [20], 5; in series [21], 10. Also, the half-life was determined as 22.8 min in series [4]; 51.9 min in [8]; 50 min in series [11]; 52.3 min in series [14]; 54 min in [18]. For the same compound, the values for the T/C (in series [6]; in the series on P388) were 114% and 148%, respectively. In addition, the values for the BWD (in [7]; in the series on L1210 [17]) were -5.8 g and -3.8 g, respectively. For the same compound, in [13], the KE is recorded as -1.93.
Take `CC(C)NC(=O)OCc1c(COC(=O)NC(C)C)c(-c2cc[n+](C)c(F)c2)n2c1CCC2.[I-]`: the BWD with L1210 [22] stood at 0.6 g; in series [29], 0.4 g. The half-life came to 29.1 min in series [23]; 52.5 min in series [24]; 33.8 min in series [25]; 133 min in [28]; 63.2 min in series [31]. The K obs turned out to be 0.007 min⁻¹ in [26], 0.0052 min⁻¹ in [27], 0.024 min⁻¹ in [30] and 0.0072 min⁻¹ in series [32].
